Results on eight compounds are retold here after PubChem BioAssay AID624013 (Broad Institute, 2012).

Values joined by “and” are separate entries in the source; they are usually repeats but may differ in a detail not shown here. Identical values can stand only once. Active and inactive are the calls of the source.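 How the source made its calls: active means compounds whose fitted growth inhibition curve reaches half effect at or below twice the top tested dose; inconclusive means flat inhibition between 30 and 70 percent, or poor fit; inactive means the rest.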

Test system in the first assay: not listed separately
Briefly: glucose-fed Candida glabrata growth inhibitors – glucose medium, plate reader, dry powder, set 4, dose response (AID 624013). Conditions: Candida glabrata growth, glucose medium, OD600, 48 h; at 3 µM (top of the series). The essentials: (§1)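 Test system: Candida glabrata cells | Buffer or medium: CSM medium supplemented with glucose | Timing: 48 h at 30 °C, no shaking | Technique: OD600 absorbance | Controls: Amphotericin B 10 µM, positive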
Take `CCOC(=O)N1C(=O)C2(CCCCC2)N(c2cccc(C)c2)C1=S`: the activity change, negative = inhibition is -14.7% (inactive).
Still for that read-out and setting: next, `CCOC(=O)N1C(=O)C2(CCCCC2)N(c2ccc(F)cc2)C1=S`: -16.3% (inactive).
Same read-out and setting: next, `CCOC(=O)N1C(=O)C2(CCCCC2)N(c2ccc(C#N)cc2)C1=S`: -17% (inactive).
The same measure, in the same setting: with `CCOC(=O)N1C(=O)C2(CCCCC2)N(c2ccc(Cl)cc2)C1=S` the figure was -19.6% (inactive); with `C/C=C/[C@@H]1[C@H]2C[C@@H](C)CC[C@@H]2C(C)=C[C@H]1C(=O)c1c(O)c(-c2ccc(O)cc2)c[nH]c1=O`, -2.31% (inactive); with `CCOC(=O)N1C(=O)C2(CCCCC2)N(c2ccc(C)cc2)C1=S`, -13.3% (inactive) and -16.5% (inactive).
Turning to `CCOC(=O)N1C(=O)C2(CCCCC2)N(c2ccccc2)C1=S`, the activity change, negative = inhibition is -11.8% (inactive).

In a further assay the test system is Candida glabrata growth, glucose medium, OD600, 48 h. The description is as above.
Settings: not given
The procedure, abridged:
as §1
Consider `CC1/C=C/C=C\C=C\C=C\C=C\C=C\C=C\C(O[C@H]2OC(C)C(O)C(N)C2O)CC2OC(O)(CC(O)CC(O)C(O)CCC(O)CC(O)CC(=O)OC(C)C(C)C1O)CC(O)C2C(=O)O` (stereo partly drawn), for which the AC50 was 2120 nM.
